From ChEMBL document CHEMBL1158970, “Two new styryl lactones, 9-deoxygoniopypyrone and 7-epi-goniofufurone, from Goniothalamus giganteus” (J Nat Prod, 1991)
Converted amounts (≈) assume the structure as drawn.

What was measured:
MCF7 = experiment: Cytotoxicity against human MCF7 cells; format: functional; details: read-out: ED50 (the source's name)
In short: (§1)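 Human tumor cell cytotoxicity run by the Purdue Cancer Center's cell culture laboratory using standard protocols, with adriamycin as the positive standard. A-549, MCF-7 and HT-29 were each tested under a separately cited protocol.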

HT-29 = experiment: Cytotoxicity against human HT-29 cells; format: functional; details: read-out: ED50 (the source's name); in short: as §1
[1] = Toxicity against brine shrimp; format: organism-based; details: artemia, in vivo
In short: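 Brine shrimp lethality assay run in-house following a published method. The positive standard, adriamycin, was dissolved directly in sea water and tested immediately.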

A549 = experiment: Cytotoxicity against human A549 cells; format: functional; details: read-out: ED50 (the source's name); in short: as §1

| Compound | EC50 (MCF7) [µg/mL] | EC50 (HT-29) [µg/mL] | LC50 [1] [µg/mL] | EC50 (A549) [µg/mL] |
| --- | --- | --- | --- | --- |
| O=C1C=CC[C@H]([C@H](O)[C@H](O)c2ccccc2)O1 [GONIODIOL] | 8.27 (≈ 35.3 µM) | 2.45 (≈ 10.5 µM) | > 500 | 0.122 (≈ 0.521 µM) |
| O=C1C[C@@H]2O[C@@H]([C@H](O)c3ccccc3)[C@@H](O)[C@@H]2O1 (relative stereo) | 49.1 (≈ 196 µM) | > 100 | 475 (≈ 1900 µM) | 85.5 (≈ 342 µM) |
| COc1cccc2c1C(=O)c1c(O)c3c(c(O)c1C2=O)C[C@@](O)(C(=O)CO)C[C@@H]3O[C@H]1C[C@H](N)[C@H](O)[C@H](C)O1 [DOXORUBICIN] | 0.0177 (≈ 0.0326 µM) | 0.00416 (≈ 0.00765 µM) |  | 0.00684 (≈ 0.0126 µM) |
| O=C1C[C@H]2C[C@@H](O1)[C@H](O)[C@H](c1ccccc1)O2 | 25.4 (≈ 108 µM) | 7.38 (≈ 31.5 µM) | > 500 | 27.2 (≈ 116 µM) |
